Data published in ChEMBL document CHEMBL1134343, “Reduction in glucose levels in STZ diabetic rats by 4-(2,2-dimethyl-1-oxopropyl)benzoic acid: a prodrug approach for targeting the liver” (J Med Chem, 2001).

What was measured:
[1] = tested on: Rattus norvegicus; assay: Percent efficacy (reduction in blood glucose) at 70 umol/kg in STZ diabetic rats after 11.25 days.; format: functional
How it was run: (§1)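 Sprague-Dawley rats on a high-fat diet made diabetic with STZ 40 mg/kg i.v. (tail vein). Selected by blood glucose >200 mg/dL at day 5 and by an 18 h fast plus oral dextrose load (1.35 g/kg). Dosed orally once daily for 11 days, 70 µmol/kg in CMC/Tween-80 vehicle, N = 9/group. Food removed during the 0–6 h window. Tail-tip glucose at 6 h postdose on days 8 and 11, expressed as percent efficacy (100% = 60 mg/dL).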

[2] = tested on: Rattus norvegicus; assay: Percent efficacy (reduction in blood glucose) at 70 umol/kg in STZ diabetic rats after 8.25 days.; format: functional; how it was run: as §1
[3] = Percent control of glucose in normal 18 hr-fasted rat model dosed at 100 umol/Kg; format: functional
How it was run: (§2)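 Male Sprague-Dawley rats fasted 18 h, single oral dose of 100 µmol/kg in 0.5% carboxymethylcellulose/0.2% Tween-80 in water, or vehicle alone, N = 5/group. Serum glucose and β-hydroxybutyrate measured in cardiac-puncture blood at 3 h postdose. Expressed as percent of vehicle control; Student's t-test.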

[4] = Percent control of beta-hydroxybutyrate in normal 18 hr-fasted rat model dosed at 100 umol/Kg; format: functional; how it was run: as §2
[5] = Area under the curve was evaluated by plasma concentration and time curve in normal rat after oral dosing of 300 uM/kg; format: ADME, organism-based
How it was run: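 Normal Sprague-Dawley rats, single oral dose of 300 µmol/kg in 0.5% carboxymethylcellulose/0.2% Tween-80 in water, N = 5/group. Tail-tip blood taken at 2, 4, 7, 8, 24, 36 and 48 h postdose and centrifuged. Plasma AUC0-48h of active metabolite 3.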

[6] = tested on: Rattus norvegicus; assay: Percent change in liver weight in a 28-day safety study in normal Sprague-Dawley rats at 550 uM/kg/day.; format: functional
How it was run: (§3)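 28-day safety study in normal Sprague-Dawley rats dosed daily at 380, 550 or 700 µmol/kg/day. Body weight given as percent of control. Organ weight calculated as [organ/body weight (treated)]/[organ/body weight (control)]. Significance reported at p < 0.05 and p < 0.01.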

[7] = species: Rattus norvegicus; assay: Effective dose against beta- Hydroxybutyrate in Normal 18 hr-fasted rat model; format: functional
[8] = tested on: Rattus norvegicus; assay: Percent change in heart weight in a 28-day safety study in normal Sprague-Dawley rats at 550 uM/kg/day.; format: functional; how it was run: as §3
[9] = tested on: Rattus norvegicus; assay: Percent change in testes weight in a 28-day safety study in normal Sprague-Dawley rats at 380,550, and 700 uM/kg/day.; format: functional, Testis; how it was run: as §3
[10] = tested on: Rattus norvegicus; assay: Percent change in body weight in a 28-day safety study in normal Sprague-Dawley rats at 700 uM/kg/day.; format: functional; how it was run: as §3
[11] = tested on: Rattus norvegicus; assay: Percent change in heart weight in a28-day safety study in normal Sprague-Dawley rats at 700 uM/kg/day.; format: functional; how it was run: as §3
[12] = tested on: Rattus norvegicus; assay: Percent change in testes weight in a 28-day safety study in normal Sprague-Dawley rats at 700 uM/kg/day.; format: functional, Testis; how it was run: as §3
[13] = tested on: Rattus norvegicus; assay: Percent change in liver weight in a 28-day safety study in normal Sprague-Dawley rats at 700 uM/kg/day.; format: functional; how it was run: as §3
[14] = tested on: Rattus norvegicus; assay: Percent change in body weight in a 28-day safety study in normal Sprague-Dawley rats at 380 uM/kg/day.; format: functional; how it was run: as §3
[15] = tested on: Rattus norvegicus; assay: Percent change in testes weight in a 28-day safety study in normal Sprague-Dawley rats at 380 uM/kg/day.; format: functional, Testis; how it was run: as §3
[16] = tested on: Rattus norvegicus; assay: Percent change in liver weight in a 28-day safety study in normal Sprague-Dawley rats at 380 uM/kg/day.; format: functional; how it was run: as §3
[17] = tested on: Rattus norvegicus; assay: Percent change in heart weight in a 28-day safety study in normal Sprague-Dawley rats at 380 uM/kg/day.; format: functional; how it was run: as §3
[18] = species: Rattus norvegicus; assay: Effective dose of the compound.; format: functional

AUC [5] [µg·h/mL] | Compound | Efficacy [1] [%] | Efficacy [2] [%] | Control [3] [%] | Control [4] [%] | further results
– | CCCCCCCC/C=C/CCCCCCCC(=O)OCC(COCc1ccc(C(=O)C(C)(C)C)cc1)OC(=O)CCCCCCC/C=C/CCCCCCCC (stereo not drawn) | 21.8 | 9.5 | 95.1 | <20.7 | –
– | CC(C)(C)C(=O)c1ccc(C(=O)OCC(COC(=O)c2ccc(C(=O)C(C)(C)C)cc2)(COC(=O)c2ccc(C(=O)C(C)(C)C)cc2)COC(=O)c2ccc(C(=O)C(C)(C)C)cc2)cc1 | – | – | 109.4 | 96.2 | –
1460 | CCCCCCCCCCCCCCCC(=O)OCC(COC(=O)c1ccc(C(=O)C(C)(C)C)cc1)OC(=O)CCCCCCCCCCCCCCC (stereo not drawn) | <90.2 | <75.7 | <63 | <20.5 | –
– | CC(C)(C)C(=O)c1ccc(COCc2ccc(COCc3ccc(C(=O)C(C)(C)C)cc3)o2)cc1 | -3.9 | 6.2 | <79.7 | <17.3 | –
– | CCCCCCCCCCCCCCCC(=O)OCC(COCc1ccc(C(=O)C(C)(C)C)cc1)OC(=O)CCCCCCCCCCCCCCC (stereo not drawn) | -46.4 | 0.4 | 97.8 | <31.2 | –
1480 | CC(C)(C)C(=O)c1ccc(C(=O)OC(CO)CO)cc1 | <88.1 | <67.4 | <59.3 | <10.9 | –
– | CC(C)(C)C(=O)c1ccc(COCC(O)CO)cc1 (stereo not drawn) | 4.3 | 5.7 | 77.6 | <33.5 | –
885 | CCCCCCCCCCCCCCCC(=O)OCC(COC(=O)CCCCCCCCCCCCCCC)OC(=O)c1ccc(C(=O)C(C)(C)C)cc1 | <84.7 | 62.5 | <60.7 | <23.6 | –
– | CCCCCCCCOCC(COCCCCCCCC)OC(=O)c1ccc(C(=O)C(C)(C)C)cc1 | – | – | <82.9 | <20.1 | –
– | CC(C)(C)C(=O)c1ccc(CSCCSCc2ccc(C(=O)C(C)(C)C)cc2)cc1 | – | – | 79.7 | 82.6 | –
– | CC(C)(C)C(=O)c1ccc(CSCc2ccccc2)cc1 | – | – | 68.9 | 59.5 | –
930 | CCCCCCCCCCCCCCCC(=O)OCC(COC(=O)CCCCCCCCCCCCCCC)OC(=O)CCc1ccc(C(=O)C(C)(C)C)cc1 | <97.5 | <84 | <71.6 | <24.6 | –
– | CC(C)(C)C(=O)c1ccc(C(=O)OCCC(COC(=O)c2ccc(C(=O)C(C)(C)C)cc2)COC(=O)c2ccc(C(=O)C(C)(C)C)cc2)cc1 | – | – | 98.6 | <28.8 | Change [6]: 101%; ED50 [7]: 96.2 mg/kg/day; Change [8]: 100%; Change [9]: 100%
1160 | CC(C)(C)C(O)c1ccc(C(=O)OCC(COC(=O)c2ccc(C(O)C(C)(C)C)cc2)OC(=O)c2ccc(C(O)C(C)(C)C)cc2)cc1 (stereo not drawn) | <61 | 49.8 | <57 | <32.5 | –
1130 | COCC(COC)OC(=O)c1ccc(C(=O)C(C)(C)C)cc1 | 54.9 | <75.8 | <69.4 | <15.5 | –
– | CC(C)(C)C(=O)c1ccc(COC/C=C/COCc2ccc(C(=O)C(C)(C)C)cc2)cc1 | -5.3 | 1.4 | 88.1 | <15 | –
1780 | CC(C)(C)C(=O)c1ccc(C(=O)OCC(O)COC(=O)c2ccc(C(=O)C(C)(C)C)cc2)cc1 | <111.1 | <99.5 | <58.4 | <11.9 | –
1450 | CC(C)(C)C(=O)c1ccc(C(=O)OCC(O)CO)cc1 (stereo not drawn) | <55.1 | 41.6 | <56.1 | <13.6 | –
– | CC(C)(C)C(=O)c1ccc(COCCN2CCOCC2)cc1 | -5.9 | <-13.1 | 98.2 | <23.8 | –
92 | CCCCCCCCCCCCCCCC(=O)OCC(COC(=O)CCCCCCCCCCCCCCC)OCc1ccc(C(=O)C(C)(C)C)cc1 | 35.5 | 24.8 | 111.6 | <57.2 | ED50 [7]: 127 mg/kg/day
– | CC(C)(C)C(=O)c1ccc(COCC(COCc2ccc(C(=O)C(C)(C)C)cc2)OCc2ccc(C(=O)C(C)(C)C)cc2)cc1 | 3.8 | 25.9 | 74.1 | <19.6 | –
– | CC(C)(C)C(=O)c1ccc(COCc2cccc(COCc3ccc(C(=O)C(C)(C)C)cc3)n2)cc1 | -6.8 | 18.2 | 98.2 | <32.5 | –
1510 | Cc1ccc(C2(C(C)(C)C)OCCO2)cc1 | <64 | <52 | <58 | <12 | Change [10]: <76%; Change [11]: 92%; Change [12]: <46%; Change [13]: 215%
– | CC(C)(C)C(=O)c1ccc(COCC2(COCc3ccc(C(=O)C(C)(C)C)cc3)CCCO2)cc1 | 40.1 | 45.6 | <78.1 | <12.7 | –
128 | CC(C)(C)C(=O)c1ccc(C(=O)OCC(COC(=O)c2ccc(C(=O)C(C)(C)C)cc2)OC(=O)c2ccc(C(=O)C(C)(C)C)cc2)cc1 | <103.6 | <103.7 | 82.2 | <22.9 | Change [14]: 95%; Change [15]: 102%; ED50 [7]: 88 mg/kg/day; Change [16]: <113%; Change [17]: 101%
– | CC(C)(C)C(=O)c1ccc(C(=O)OCC(CO)(CO)COC(=O)c2ccc(C(=O)C(C)(C)C)cc2)cc1 | – | – | <68.9 | <14.3 | ED50 [18]: 3.4 mg/kg/day
645 | CCCCCCCCCCCCCCCC(=O)OC(CO)COC(=O)c1ccc(C(=O)C(C)(C)C)cc1 (stereo not drawn) | <64.5 | <69.8 | <60.7 | <22.7 | –
